Experimental data reported in ChEMBL document CHEMBL1147747, “HIV integrase inhibitors with nucleobase scaffolds: discovery of a highly potent anti-HIV agent” (J Med Chem, 2006).
pIC50: −log10 of the molar value. The source made the active and inactive calls. No cut-off for these calls is given here.

How the values were obtained:
in vitro [1] = settings: PBMC infected with HIV-1 TEKI
PBMC [2] = assay: Antiviral activity against HIV1 TEKI replication in PBMC at 200 uM; assay type: functional, cell-based; settings: Homo sapiens
Outline: (§1)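 PBMC cell-based microtiter anti-HIV assay against clinical isolate HIV-1 TEKI (NSI phenotype) or HIV-1 NL4-3 (SI phenotype). Test materials were run in triplicate as serial ½log10 dilutions, six to nine concentrations, from a stated high concentration (200 μM or 1 μM). IC50 and IC90 were determined, with cell viability measured in parallel. AZT was the MOI-sensitive positive control.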

PBMC [3] = assay: Antiviral activity against HIV1 NL4-3 replication in PBMC at 200 uM; assay type: functional, cell-based; settings: Homo sapiens, NL4-3, PBMC
Outline: as §1

[4] = target: T1, Human immunodeficiency virus type 1 integrase (Human immunodeficiency virus 1, UniProt Q7ZJM1); assay: Inhibition of strand transfer step of wt HIV1 integrase
HeLa [5] = assay: Anti HIV activity against HIV1 NL4-3 in HeLa-CD4-LTR-beta-gal cells in MAGI-X4 assay; assay type: functional, cell-based
Outline: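 MAGI-X4 assay in HeLa-CD4-LTR-β-gal cells infected with HIV-1 NL4-3. Detects blocks in replication up to and including Tat transactivation of the LTR. Triplicate determinations over serial ½log10 dilutions (six to nine concentrations). AZT served as positive control.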

HeLa [6] = assay: Cytotoxicity against HeLa-CD4-LTR-beta-gal cells at 200 uM; assay type: functional, cell-based; settings: Homo sapiens
Outline: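 Cytotoxicity was measured in HeLa-CD4-LTR-β-gal cells within the MAGI-X4 assay. Up to 200 μM was tested, in triplicate, as serial ½log10 dilutions.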

[7] = target: T1, Human immunodeficiency virus type 1 integrase; assay: Inhibition of 3' processing step of wt HIV1 integrase
in vitro [8] = settings: PBMC infected with HIV-1 NL4-3
PBMC [9] = assay: Antiviral activity against HIV1 NL4-3 replication in PBMC at 1 uM; assay type: functional, cell-based; settings: Homo sapiens, NL4-3, PBMC
Outline: as §1

PBMC [10] = assay: Antiviral activity against HIV1 TEKI replication in PBMC at 1 uM; assay type: functional, cell-based; settings: Homo sapiens
Outline: as §1

[11] = Therapeutic index (TI=CC50/IC50) in HIV1 NL4-3 at uM; assay type: cell-based; settings: PBMC infected with HIV-1 NL4-3; read-out: Ratio CC50/IC50
Outline: (§2)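 Therapeutic index was calculated as CC50/IC50 from the PBMC assay, using HIV-1 NL4-3 or HIV-1 TEKI. Cell viability gave CC50, and antiviral readout gave IC50. Triplicate serial ½log10 dilutions were used, with a high test concentration of 200 μM or 1 μM.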

[12] = Therapeutic index (TI=CC50/IC50) in HIV1 TEKI at 1 uM; assay type: cell-based; settings: PBMC infected with HIV-1 TEKI; read-out: Ratio CC50/IC50
Outline: as §2

T1 sequence (Q7ZJM1 whole entry): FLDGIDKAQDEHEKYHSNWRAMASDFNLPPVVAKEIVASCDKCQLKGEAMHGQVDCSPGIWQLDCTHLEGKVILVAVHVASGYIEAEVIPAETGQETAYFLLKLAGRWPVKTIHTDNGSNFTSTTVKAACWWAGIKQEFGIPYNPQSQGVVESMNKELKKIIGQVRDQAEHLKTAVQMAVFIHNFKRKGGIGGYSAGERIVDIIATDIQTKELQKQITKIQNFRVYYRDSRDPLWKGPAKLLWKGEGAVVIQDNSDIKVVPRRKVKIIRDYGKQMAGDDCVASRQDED

For `O=C(O)C(=O)/C=C(\O)c1cn(Cc2ccccc2)c(=O)n(Cc2ccccc2)c1=O`, the selectivity ratio at 200 µM (in vitro [1]) was over 4000, the CC50 (PBMC [2]) was over 200 µM and the CC90 (PBMC [2]) was over 200 µM. The pIC50 (PBMC [2]) was 7.30, the IC90 (PBMC [2]) was 3.91 µM and the CC50 (PBMC [3]) was over 200 µM. It also gave a CC90 (PBMC [3]) of over 200 µM, a pIC50 (PBMC [3]) of over 7.70 and an IC90 (PBMC [3]) of 1540 nM. The pIC50 [4] was 6.70, the Activity (HeLa [5]) was “Active” and the Activity (HeLa [6]) was “inactive”. The pIC50 [7] was 5.43 and the selectivity ratio at 200 µM (in vitro [8]) was over 10000.

For `CC(C)(C)NC(=O)[C@@H]1C[C@@H]2CCCC[C@@H]2CN1C[C@@H](O)[C@H](Cc1ccccc1)NC(=O)[C@H](CC(N)=O)NC(=O)c1ccc2ccccc2n1`, the Activity (HeLa [5]) was “inactive”.

Work on `O=C(O)C(=O)/C=C(\O)c1cn(Cc2ccccc2F)c(=O)n(Cc2ccccc2F)c1=O` yielded a pIC50 [4] of over 6.22 and a pIC50 [7] of 5.39.

With `O=C(O)C(=O)/C=C(\O)c1cn(Cc2ccccc2)c(=O)[nH]c1=O` the pIC50 [4] was 6.30 and the pIC50 [7] was 5.00.

With `Cc1cn([C@H]2C[C@H](N=[N+]=[N-])[C@@H](CO)O2)c(=O)[nH]c1=O` [ZIDOVUDINE] the Activity (HeLa [5]) was “Active”, the CC50 (PBMC [9]) was over 1000 nM and the pIC50 (PBMC [9]) was 9.74. For the same compound, the CC50 (PBMC [10]) was over 1000 nM, the pIC50 (PBMC [10]) was 9.85 and the selectivity ratio [11] was over 5560. The selectivity ratio [12] was over 7140.

`O=C(O)C(=O)/C=C(\O)c1cn(Cc2ccc(F)cc2)c(=O)n(Cc2ccc(F)cc2)c1=O` gave a pIC50 [4] of over 6.15 and a pIC50 [7] of 5.41.
